“Also recorded” adds a separate entry of the source.
Legend:
[1] = test system: BT549 cells; test: time course of cell viability in BT549 cells; type: cell-based; conditions: 25 μM 1541, 1541C, 1541D; 1 μM STS; 100 μM etoposide; 1541 and STS after 4 hours
Method in brief: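 p53-deficient BT549 breast cancer cells (2,000) were exposed to 25 μM test compound or either of two analogs, 1 μM staurosporine, 100 μM etoposide or DMSO (final 0.5%). Cell viability was assayed at 2, 4, 6, 8, 12 and 24 h.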

[2] = test system: BT549 cells; test: time course of DEVDase activity in BT549 cells; type: cell-based; conditions: 25 μM 1541, 1 μM STS
Method in brief: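 p53-deficient BT549 breast cancer cells (2,000) were treated with 25 μM test compound or analogs, 1 μM staurosporine, 100 μM etoposide or DMSO (final 0.5%). Executioner caspase (DEVDase) activity was measured at 2, 4, 6, 8, 12 and 24 h.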

[3] = test system: BT549 cells; test: cytochrome C release in cytoplasmic extracts of BT549 cells; type: cell-based; conditions: 25 μM 1541, 1 μM STS, harvested every 3 hours
[4] = test system: wild type (A3) Jurkat cells; test: cell viability of wild type; type: cell-based, human; conditions: 25 μM 1541, 1 μM STS, 100 ng/ml FasL
Method in brief: (§1)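 Wild-type (A3) and caspase-8-deficient (I9.2) human Jurkat cells (100,000 cells) were exposed to 25 μM test compound, 1 μM staurosporine or 100 ng/ml FasL. Cell viability was assayed every 2 hours.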

[5] = test system: caspase-8 deficient Jurkat cells (I9.2); test: cell viability of caspase-8 deficient; type: cell-based, human; conditions: 25 μM 1541, 1 μM STS, 100 ng/ml FasL
Method in brief: as §1

[6] = test system: wild type murine embryonic fibroblasts (MEF); test: histone ELISA apoptosis assay in wild type MEFs; type: cell-based; conditions: 1 μM STS, 25 μM 1541, 12 hours
Method in brief: (§2)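 Wild-type and Bak−/−/Bax−/− double-knockout murine embryonic fibroblasts (5,000 cells) were treated at 37 °C with 1 μM staurosporine, 25 μM test compound or DMSO (final 0.5%). Apoptosis was measured after 12 h by histone sandwich ELISA on lysates, which detects histone solubilisation from DNA fragmentation.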

[7] = test system: Bak−/−/Bax−/− double knockout (DKO MEFs); test: histone ELISA apoptosis assay in Bak−/−/Bax−/− DKO MEFs; type: cell-based, murine; conditions: 1 μM STS, 25 μM 1541, 12 hours
Method in brief: as §2

[8] = target: T1, procaspase-3 (Homo sapiens, UniProt P42574); test: procaspase-3 autoproteolytic activation, fluorogenic Ac-DEVD-AFC activity assay; type: biochemical
T1 sequence (P42574 1-277): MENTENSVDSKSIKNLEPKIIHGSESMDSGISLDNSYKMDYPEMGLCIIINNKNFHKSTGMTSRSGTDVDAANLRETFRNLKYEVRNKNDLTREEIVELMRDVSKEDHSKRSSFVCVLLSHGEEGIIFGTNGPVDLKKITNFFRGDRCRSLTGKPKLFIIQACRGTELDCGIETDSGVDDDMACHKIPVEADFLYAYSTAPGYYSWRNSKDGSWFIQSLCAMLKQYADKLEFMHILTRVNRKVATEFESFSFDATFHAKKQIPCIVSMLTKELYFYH

[9] = target: T2, procaspase-6 (Homo sapiens, UniProt P55212); test: procaspase-6 activation, fluorogenic Ac-VEID-AFC activity assay; type: biochemical
T2 sequence (P55212 1-293): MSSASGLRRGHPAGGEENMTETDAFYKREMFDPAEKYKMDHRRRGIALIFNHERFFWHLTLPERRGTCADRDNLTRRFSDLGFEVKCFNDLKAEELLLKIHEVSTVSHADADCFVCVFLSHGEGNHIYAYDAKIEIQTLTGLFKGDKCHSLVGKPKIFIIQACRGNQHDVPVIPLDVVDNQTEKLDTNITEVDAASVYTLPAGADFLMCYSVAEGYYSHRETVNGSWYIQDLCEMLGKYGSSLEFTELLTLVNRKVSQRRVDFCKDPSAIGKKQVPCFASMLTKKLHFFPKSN

[10] = test system: procaspase-7; test: procaspase-7 activation, fluorogenic Ac-DEVD-AFC activity assay; type: biochemical; conditions: procaspase-7 100 nM; 1 nM granzyme B, 25 μM 1541 or 100 μM PAC-1
Method in brief: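 Procaspase-7 (100 nM) was incubated at 37 °C with 1 nM granzyme B, DMSO, 100 μM reference procaspase activator or 25 μM test compound. Activity was sampled every 20 minutes by adding fluorogenic substrate Ac-DEVD-AFC.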

[11] = target: T1, procaspase-3; conditions: caused through chelation of inhibitory zinc ion in some assay buffers; cited from earlier work
[12] = test system: BT549 cells; test: protection against 1541-induced apoptosis with caspase inhibitors in BT549 cells; type: cell-based; conditions: preincubation with inhibitor 0.78 to 100 μM, then 25 μM 1541, 24 hours
Method in brief: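 BT549 cells (2,500) were preincubated overnight with Biotin-DEVD-FMK (caspase-3/-7 inhibitor) or Biotin-VAD-FMK (pan-caspase inhibitor) at 0.78 to 100 μM. Cells were then switched to fresh medium containing 25 μM test compound plus the same inhibitor concentration. Viability was assayed after 24 h at 37 °C.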

[13] = test system: C163A procaspase-3; test: cleavage of inactive C163A procaspase-3 by granzyme B; type: biochemical; conditions: C163A 250 nM, granzyme B 0.5 nM, alone or with 1541 25 μM
[14] = test system: procaspase-3 mutants (S198A, T199A and S205A); test: activation of procaspase-3 alanine mutants; type: biochemical; conditions: 5 hours, 25 μM 1541 or 1 nM granzyme B, 37 °C
Method in brief: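 Wild-type procaspase-3 and active-site alanine mutants (S198A, T199A, S205A), chosen by alanine scanning near the active site, were incubated 5 h at 37 °C with 25 μM test compound, 1 nM granzyme B or DMSO. Activation was sampled by kinetic assays started with fluorogenic substrate Ac-DEVD-AFC.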

[15] = target: T2, procaspase-6; conditions: cited from earlier work

CN[C@@H]1C[C@H]2O[C@@](C)([C@@H]1OC)n1c3ccccc3c3c4c(c5c6ccccc6n2c5c31)C(=O)NC4 [STS, staurosporine]
induction of apoptosis / cell death in BT549 (in words) [1]: near complete apoptosis | DEVDase activity in BT549 (in words) [2]: significantly higher | time of peak DEVDase activity [2]: 8 h | mitochondrial cytochrome C release (in words) [3]: much greater and more rapid mitochondrial cytochrome C release | apoptosis in wild type Jurkat cells (in words) [4]: comparable to 1541 | apoptosis in caspase-8 deficient Jurkat cells (in words) [5]: somewhat slower | apoptosis in wild type MEFs (in words) [6]: susceptible | apoptosis in DKO MEFs (in words) [7]: completely resistant

COc1cc([C@@H]2c3cc4c(cc3[C@@H](O[C@@H]3O[C@@H]5CO[C@@H](C)O[C@H]5[C@H](O)[C@H]3O)[C@H]3COC(=O)[C@H]23)OCO4)cc(OC)c1O [etoposide]
induction of apoptosis / cell death in BT549 (in words) [1]: much slower apoptosis

C=CCc1cccc(/C=N/NC(=O)CN2CCN(Cc3ccccc3)CC2)c1O [PAC-1]
activation of procaspase-3 (in words) [8]: no detectable increase in activity or self-proteolysis | activation of procaspase-6 (in words) [9]: no detectable increase in activity or self-proteolysis | activation of procaspase-7 (in words) [10]: no detectable increase in activity or self-proteolysis | activation of procaspase-3 seen for PAC-1 [11]: ~ 2 fold

DEVD-FMK
block of 1541-induced apoptosis (in words) [12]: completely blocked apoptosis

granzyme B: a natural proteolytic activator of procaspase-3
time to full activation of the zymogen ([8]; 1 nM granzyme B, procaspase-3 100 nM): ≤ 90 min | activation of procaspase-7 (in words) [10]: robustly activated and fully processed | cleavage of C163A procaspase-3 after 30 minutes [13]: ~ 10% | cleavage of C163A procaspase-3 after 60 minutes [13]: 20% | activation of S198A, T199A and S205A procaspase-3 (in words) [14]: efficiently activated; also recorded: wild type activity | activation of procaspase-6 by granzyme B (in words) [15]: resistant

B1: FasL: a specific inducer of the extrinsic pathway (protein, UniProt P48023 130-281, looked up)
Tumor necrosis factor ligand …: QIGHPSPPPEKKELRKVAHLTGKSNSRSMPLEWEDTYGIVLLSGVKYKKGGLVINETGLYFVYSKVYFRGQSCNNLPLSHKVYMRNSKYPQDLVMMEGKMMSYCTTGQMWARSSYLGAVFNLTSADHLYVNVSELSLVNFEESQTFFGLYKL
apoptosis in wild type Jurkat cells (in words) [4]: active | apoptosis in caspase-8 deficient Jurkat cells (in words) [5]: not in caspase-8 deficient cells
